# Source: PubChem BioAssay (several laboratories)
# A selection: hits, their analogues and other compounds. The true share with any hit is near 1.8%.
# GalR3 antag: human GalR3 antagonism; hit rate 0.44% among 360,000; HEK293 GalR3-CNG cAMP membrane potential fluorescence; galR3 body fused to GalR1 C-terminus; O60755; inhibition, % at 3 µM;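 active = inhibition above the screen-wide average plus 3 SD, cut at about 13% in these data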;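 also: forskolin and galanin both at EC90 stimulate the cells; cAMP rise reported by CNG channel membrane potential dye signal; 0% = forskolin plus galanin with DMSO and 100% = forskolin alone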
# NR2E3 ag-1: NR2E3 (human) agonism | inhibition of corepressor binding, % at 4.78 µM | hit rate 0.12% among 320,000 | Q9Y5X4 | GST-NR2E3/biotin-RetCOR TR-FRET, 1536-well;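 active = percent inhibition above the cutoff of mean plus 3 SD of all tested compounds, set per screening campaign, cut at about 20% in these data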;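 also: 0% = DMSO wells and 100% = biotin wells as full block of FRET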
#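 Material – GST-tagged NR2E3 plus biotinylated RetCOR corepressor · Quantity – NR2E3 fusion 1.35 nM · Times – 5 h incubation at 4 °C · Medium – pH 7.5 Tris-based buffer · Technique – TR-FRET, Eu(K)-anti-GST donor, streptavidin-D2 acceptor, ex 340, em 617/671 nm · Benchmarks – high control biotin, low control 0.6% DMSO · Format – 1536-well plates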
# NR1D1 modulator: modulators of human Rev-erb alpha DNA binding; Rev-erbα–FITC-DNA binding, fluorescence polarization, 90 min; activity, % at 10 µM; hit rate 0.79% among 370,000; AID 1259318;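 active = activity above about 14%, limit read from the data; passing the limit was not always enough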;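 also: 0% = DMSO wells with 35 nM protein and 100% = DMSO wells with 750 nM protein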
# Target sequence (P20393 whole entry, looked up): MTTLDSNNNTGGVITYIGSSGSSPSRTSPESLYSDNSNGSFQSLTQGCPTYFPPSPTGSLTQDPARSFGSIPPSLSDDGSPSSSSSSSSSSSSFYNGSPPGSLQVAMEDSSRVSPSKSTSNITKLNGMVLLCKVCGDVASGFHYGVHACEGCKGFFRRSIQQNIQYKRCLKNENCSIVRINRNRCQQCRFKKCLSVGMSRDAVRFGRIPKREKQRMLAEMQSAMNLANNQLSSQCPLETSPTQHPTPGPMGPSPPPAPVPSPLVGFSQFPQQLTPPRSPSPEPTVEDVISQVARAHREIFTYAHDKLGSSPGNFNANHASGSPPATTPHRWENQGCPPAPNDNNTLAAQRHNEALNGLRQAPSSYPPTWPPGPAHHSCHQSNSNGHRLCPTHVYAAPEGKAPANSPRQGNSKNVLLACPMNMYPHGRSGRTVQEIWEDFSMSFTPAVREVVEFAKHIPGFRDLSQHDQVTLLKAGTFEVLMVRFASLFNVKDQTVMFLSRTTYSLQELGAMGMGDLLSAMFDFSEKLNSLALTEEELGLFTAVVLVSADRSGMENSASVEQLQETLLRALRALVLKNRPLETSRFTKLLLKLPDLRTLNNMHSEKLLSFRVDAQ
# PG9 Ab binder: PG9 antibody binding by small molecule; inhibition, % at 6.7 µM; AID 624416; hit rate 0.43% among 360,000; TR-FRET gp120-PG9 antibody binding; in the data active = inhibition above about 8.5%
# NR2E3 ag-2: activates human NR2E3 receptor; CHO-S Gal4-NCOR/VP16-NR2E3 two-hybrid, luciferase; Q9Y5X4; AID 602229; hit rate 0.35% among 360,000; inhibition of corepressor binding, % at 3.98 µM;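 active = inhibition above the mean of all tested compounds plus 3 SD, cut at about 70% in these data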;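 also: 0% = DMSO with NR2E3 transfected cells and 100% = cells lacking NR2E3 construct; higher means lower luciferase signal from less NR2E3 corepressor binding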
# NR2E3 ag confirm: confirmation of human NR2E3 agonists | shares compounds with NR2E3 ag-2 | CHO-S mammalian two-hybrid NR2E3-NCOR, luciferase luminescence | inhibition, % at 3.98 µM | hit rate 51% among 2,300;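 active = average inhibition above a cutoff equal to the mean inhibition of all tested compounds plus one SD, cut at about 70% in these data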;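 also: 0% = DMSO in NR2E3 cells and 100% = DMSO in cells lacking NR2E3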
# VP16 counter: GAL4-VP16 reporter inhibition in NR2E3 agonist counterscreen. shares compounds with NR2E3 ag-2. CHO-S GAL4-VP16 luciferase reporter, luminescence. inhibition, % at 3.98 µM. hit rate 29% among 2,300;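 active = mean inhibition above a cutoff equal to the average over all tested compounds plus one standard deviation, cut at about 70% in these data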;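 also: luciferase from a UAS reporter driven by GAL4-VP16 transactivation; 0% = DMSO with VP16-transfected cells and 100% = DMSO with cells lacking VP16; higher means less reporter light so more repression of VP16 activity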
# PG9 bind confirm: PG9 antibody binding, confirmed; shares compounds with PG9 Ab binder; TR-FRET PG9 antibody binding, biochemical; inhibition, % at 6.7 µM; hit rate 90% among 1,500; in the data active = inhibition above about 9%
# PGV04 Ab binding: counter-screen for PG9 binders: binding control antibody PGV04. hit rate 95% among 1,500. TR-FRET PGV04 antibody-gp120 binding, biochemical. shares compounds with PG9 Ab binder. inhibition, % at 6.7 µM; in the data active = inhibition above about 9.5%
# GalR3 conf: confirmation of human galanin receptor 3 antagonists; inhibition, % at 3 µM; HEK293 GalR3 CNG cAMP biosensor, membrane potential fluorescence; galR3 fused to GalR1 carboxy tail; challenged with forskolin and galanin at EC90; hit rate 59% among 1,600; shares compounds with GalR3 antag; AID 652245;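 active = inhibition above the primary screen's cutoff, the mean inhibition of all screened compounds plus 3 SD, cut at about 13% in these data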;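 also: 0% = forskolin plus galanin and 100% = forskolin alone with DMSO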
# CNG parental: acts as nonspecific agonist in parental HEK-CNG cells | shares compounds with GalR3 antag | HEK293-CNG parental cells, cAMP membrane potential fluorescence; normalised: DMSO wells 0%, forskolin wells 100% | activation, % at 3 µM | hit rate 10% among 1,600 | AID 652268; in the data active = activation above about 1.3%
# The depositor's hits bear a star; · = no result given.
SMILES,GalR3 antag,NR2E3 ag-1,NR1D1 modulator,PG9 Ab binder,NR2E3 ag-2,NR2E3 ag confirm,VP16 counter,GalR3 conf,CNG parental,others
CCCOc1ccc(Br)cc1CSC(=N)N,50*,-1,3,-2,51,46,49,95*,5.8*,
Cc1ccccc1Oc1cc(-n2ncc(Cl)c(Cl)c2=O)ncn1,-1,-16,-2,0,49,63,-18,·,·,
O=C(c1cc(COc2ccc3ncccc3c2)on1)N1CCCC1,101*,-1,-5,-1,84*,80*,61,30*,0,
COc1ccc(S(=O)(=O)N2CCN(c3ccc(C)cc3C)CC2)cc1OC,2,0,6,-1,53,74*,57,·,·,
Cc1ccc(-c2nc(CSCC(=O)N3CCN(C(=O)c4ccco4)CC3)c(C)o2)cc1,0,5,0,0,4,·,·,·,·,
Cc1ccc(S(=O)(=O)NCc2ccncc2)c(C)c1C,86*,3,1,-2,80*,94*,85*,111*,-1,
CCOC(=O)C(=O)NNc1ccc(C)cc1,-4,4,4,-1,60,25,9,·,·,
CN1CCN(c2ccc(-c3csc(N4CCC(C(N)=O)CC4)n3)cc2)CC1,·,·,1,·,·,·,·,·,·,
CCN(C(=O)c1ccc(C(C)(C)C)cc1)c1nnc(Cn2nnc3ccccc32)s1,102*,1,-8,1,89*,92*,77*,107*,0,
Cc1nnsc1C(=O)NC1CCCc2c1cnn2-c1ccc(F)cc1F (centres undefined),105*,1,-9,-1,96*,71*,64,103*,0,
CC(=O)c1c(C)[nH]c(C(=O)COc2cc(C)ccc2C(C)C)c1C,73*,-1,-3,0,85*,91*,79*,113*,0,
Cc1c(C(=O)Nc2ccccc2F)sc2nc3n(c(=O)c12)CCC3,-8,4,-2,-2,-84,·,·,·,·,
Cn1cccc1C=NNC(=O)c1cc(-c2ccc(Cl)cc2)n[nH]1,·,·,-2,·,·,·,·,·,·,
COc1ccc(CCN(C)C(=O)Cc2ccc(-c3ccccc3)cc2)cc1OC,35*,2,-9,1,85*,85*,60,63*,0,
CN(Cc1ccccc1)C(=O)Cn1c(=O)oc2cc(S(=O)(=O)NCc3ccccc3)ccc21,0,5,-8,0,48,17,41,·,·,
COc1ccc(NS(=O)(=O)c2ccc(N3CCCCC3)c(N)c2)cc1,82*,1,2,2,92*,95*,86*,105*,-1,
Cc1ccc(NC(=O)CNC(=O)c2cccc(C)c2)nc1,-5,2,1,-2,53,75*,18,·,·,
CC(C)(C)NC(=O)C(c1cccnc1)N(C(=O)c1cccs1)c1ccc(C(C)(C)C)cc1 (centres undefined),·,·,-2,·,·,·,·,·,·,
CN1/C(=C\C(=S)NC(=O)c2ccccc2Cl)C(C)(C)c2ccccc21,-5,0,7,0,-2,·,·,·,·,
CC(NC(=O)c1cc(COc2ccc3ncccc3c2)on1)c1ccc(F)cc1 (centres undefined),29*,1,1,0,85*,96*,88*,86*,1,
CSc1nsc(SCC(=O)Nc2nc3ccc(C)cc3s2)n1,-2,2,-5,10*,61,45,32,·,·,PG9 bind confirm=14*;PGV04 Ab binding=18*
COc1ccc(OC)c(N=Cc2c(O)c3ccccc3oc2=O)c1,-11,5,-3,-3,-33,·,·,·,·,
NS(=O)(=O)c1ccc(CCNc2nn3c(-c4cccc(OC(F)(F)F)c4)cnc3s2)cc1,4,·,14,2,94*,90*,53,·,·,
CCO[C@@H]1OC(C(=O)O)=C[C@H](c2ccc(C(F)(F)F)cc2)[C@H]1CCCO,-4,-3,-4,0,18,·,·,·,·,
CC(C)(C)c1ccc(-c2noc(CCC(=O)Nc3cccnc3)n2)cc1,-10,6,1,0,84*,75*,79*,·,·,
SMILES,GalR3 antag,NR2E3 ag-1,NR1D1 modulator,PG9 Ab binder,NR2E3 ag-2,NR2E3 ag confirm,VP16 counter,GalR3 conf,CNG parental,others
Cc1ccc2c(c1C)-c1c(ccc(C)c1C)C(=O)C2=O,1,·,2,4,60,48,24,·,·,
COc1cc(/C=N/Nc2nc(Nc3ccccc3)nc(-n3nc(C)cc3C)n2)cc(OC)c1OC,-5,-1,0,-3,68,-14,-45,·,·,
CCN1/C(=C/c2ccc3cc(C)ccc3[n+]2C)Sc2ccc3sccc3c21,-2,·,12,-34,66,·,·,·,·,
CCCCNC(=O)C1CCCN1C(=O)NCc1ccccc1OC (centres undefined),·,·,0,·,·,·,·,·,·,
O=S(=O)(c1cccs1)N1CCN(CCOc2ccc(Cl)cc2)CC1,0,3,1,-1,-3,·,·,·,·,
CCOc1ccc(C(=O)Nc2ccc(NC(=O)c3ccco3)c(Cl)c2)cc1Cl,2,2,22,4,-17,·,·,·,·,
CN(C)C(=O)C[C@H]1CC[C@H]2[C@H](COc3ccc(NC(=O)C4CC4)cc3C(=O)N2C)O1,·,·,0,·,·,·,·,·,·,
Cc1ccc(C(=O)NC2CCCc3c2cnn3-c2ccc(F)cc2F)cn1 (centres undefined),97*,2,2,1,100*,95*,79*,110*,0,
O=C(NC(=O)N1CCN(c2cccc(Cl)c2)CC1)c1ccc(Cl)cc1,-2,0,0,0,80*,95*,54,·,·,
COc1ccc(NC(=O)C(C)N2c3cccc4cccc(c34)S2(=O)=O)cc1OC (centres undefined),-11,1,1,2,63,66,48,·,·,
COc1ccc(-c2ocnc2C(=O)NCc2nn(-c3ccccc3)nc2C)cc1,19*,2,3,2,56,87*,72*,84*,1,
